Values after ≈ are worked out from the molar mass of the structure shown.
Legend:
Type in all cases: functional
Staphylococcus aureus [1] = assay: Antimicrobial activity against vancomycin-intermediate Staphylococcus aureus isolate MU50 assessed as bacterial count at 32 times MIC after 24 hrs by colony counting method
How it was run: (§1)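 24-h time-kill run in triplicate in supplemented Mueller-Hinton broth (12.5 μg/ml Mg, 25 μg/ml Ca), adjusted to 1.1–1.3 mM Ca for daptomycin. […] Samples were taken at 0, 1, 4, 8 and 24 h and counted on BHI agar after 24 h at 35°C. Value is log10 CFU/ml change from baseline at 24 h.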

Staphylococcus aureus [2] = assay: Antimicrobial activity against vancomycin-resistant Staphylococcus aureus isolate MI assessed as bacterial count at 8 times MIC after 24 hrs by colony counting method in presence of 50% human serum
How it was run: (§2)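 Time-kill in triplicate, starting inoculum 5 × 10^6 CFU/ml from a mid-exponential culture. Medium was 50% heat-treated, filtered human serum plus 50% broth, final 25 SMHB for TD-1792 and 50 SMHB for daptomycin. Drug at multiples of MIC. Samples to 24 h were plated on BHI agar for 24 h at 35°C. Value is the log10 CFU/ml change from baseline at 24 h.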

Staphylococcus aureus [3] = assay: Antimicrobial activity against vancomycin-intermediate Staphylococcus aureus after 24 hrs by microdilution method; conditions: for MBC / MIC50 / MIC90: Staphylococcus aureus, 24 h
How it was run: (§3)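 Broth microdilution per CLSI, inoculum 5 × 10^5 CFU/ml, Mueller-Hinton broth with 12.5 μg/ml magnesium and 25 μg/ml calcium (SMHB). Daptomycin was instead tested in SMHB at physiologic calcium (final 1.1 to 1.3 mM). Incubation 24 h at 35°C; MIC read; run in duplicate. MBC from 5-μl samples of clear wells plated on BHI agar, 24 h at 35°C.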

Staphylococcus aureus [4] = assay: Antimicrobial activity against vancomycin-resistant Staphylococcus aureus isolate MI after 24 hrs by microdilution method in presence of 50% human serum
How it was run: (§4)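 Broth microdilution per CLSI, inoculum 5 × 10^5 CFU/ml, 24 h at 35°C, in duplicate. Medium was 50% (vol/vol) human serum plus 50% broth, final 25 SMHB for TD-1792 and 50 SMHB for daptomycin. Serum was heated 56°C for 1 h and filtered through 0.8, 0.5 and 0.22 μm. MBC by plating clear wells on BHI agar.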

Staphylococcus aureus [5] = assay: Antimicrobial activity against vancomycin-intermediate Staphylococcus aureus isolate MU50 after 24 hrs by microdilution method; conditions: isolate MU50, 24 h; how it was run: as §3
Staphylococcus aureus [6] = assay: Antimicrobial activity against vancomycin-resistant Staphylococcus aureus isolate PA assessed as bacterial count at 4 times MIC after 24 hrs by colony counting method
How it was run: (§5)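 Time-kill in triplicate. Mid-exponential culture (OD600 ~0.3) diluted in supplemented Mueller-Hinton broth to 5 × 10^6 CFU/ml. Daptomycin was run at physiologic calcium, 1.1 to 1.3 mM. […] Samples at 0, 1, 4, 8 and 24 h were diluted in cold saline or vacuum filtered, then spiral-plated on BHI agar for 24 h at 35°C. Value is the log10 CFU/ml change from baseline at 24 h.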

Staphylococcus aureus [7] = assay: Antimicrobial activity against vancomycin-resistant Staphylococcus aureus isolate MI assessed as bacterial count at 16 times MIC after 24 hrs by colony counting method; how it was run: as §5
Staphylococcus aureus [8] = assay: Antimicrobial activity against vancomycin-intermediate Staphylococcus aureus isolate NJ992 assessed as bacterial count at 32 times MIC after 24 hrs by colony counting method in presence of 50% human serum
How it was run: (§6)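 Triplicate 24-h time-kill in 50% human serum (heated 56°C 1 h, filtered) mixed with supplemented Mueller-Hinton broth, giving final 25 μg/ml Ca broth strength for TD-1792 and 50 for daptomycin. […] Samples from 0 to 24 h were counted on BHI agar (35°C, 24 h). Value is log10 CFU/ml change from baseline.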

Staphylococcus aureus [9] = assay: Antimicrobial activity against vancomycin-intermediate Staphylococcus aureus isolate NJ992 assessed as bacterial count at 32 times MIC after 24 hrs by colony counting method; how it was run: as §1
Staphylococcus aureus [10] = assay: Antimicrobial activity against vancomycin-intermediate Staphylococcus aureus isolate MU50 after 24 hrs by microdilution method in presence of 50% human serum; conditions: isolate MU50, 24 h; how it was run: as §4
Staphylococcus aureus [11] = assay: Antimicrobial activity against vancomycin-resistant Staphylococcus aureus isolate PA assessed as bacterial count at 32 times MIC after 24 hrs by colony counting method; how it was run: as §5
Staphylococcus aureus [12] = assay: Antimicrobial activity against vancomycin-intermediate Staphylococcus aureus isolate NJ992 after 24 hrs by microdilution method; conditions: isolate NJ992, 24 h; how it was run: as §3
Staphylococcus aureus [13] = assay: Antimicrobial activity against vancomycin-resistant Staphylococcus aureus isolate PA after 24 hrs by microdilution method in presence of 50% human serum; how it was run: as §4
Staphylococcus aureus [14] = assay: Antimicrobial activity against vancomycin-intermediate Staphylococcus aureus isolate NJ992 after 24 hrs by microdilution method in presence of 50% human serum; conditions: isolate NJ992, 24 h; how it was run: as §4
Staphylococcus aureus [15] = assay: Antimicrobial activity against vancomycin-resistant Staphylococcus aureus isolate PA assessed as bacterial count at 32 times MIC after 24 hrs by colony counting method in presence of 50% human serum; how it was run: as §2
[16] = test system: Staphylococcus haemolyticus; assay: Antimicrobial activity against vancomycin-intermediate Staphylococcus haemolyticus after 24 hrs by microdilution method; conditions: for MBC / MIC50 / MIC90: Staphylococcus haemolyticus, 24 h
How it was run: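 CLSI broth microdilution in supplemented Mueller-Hinton broth (12.5 μg/ml Mg, 25 μg/ml Ca), with Ca adjusted to 1.1–1.3 mM for daptomycin. Inoculum was 5 × 10^5 CFU/ml, incubated 24 h at 35°C, done in duplicate. For MBC, clear wells were plated on BHI agar and read after 24 h at 35°C.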

Staphylococcus aureus [17] = assay: Antimicrobial activity against vancomycin-intermediate Staphylococcus aureus isolate MU50 assessed as bacterial count at 8 times MIC after 24 hrs by colony counting method; how it was run: as §1
Staphylococcus aureus [18] = assay: Antimicrobial activity against vancomycin-resistant Staphylococcus aureus isolate NY after 24 hrs by microdilution method; how it was run: as §3
Staphylococcus aureus [19] = assay: Antimicrobial activity against vancomycin-resistant Staphylococcus aureus isolate PA after 24 hrs by microdilution method; how it was run: as §3
Staphylococcus aureus [20] = assay: Antimicrobial activity against vancomycin-resistant Staphylococcus aureus isolate PA assessed as bacterial count at 8 times MIC after 24 hrs by colony counting method in presence of 50% human serum; how it was run: as §2
Staphylococcus aureus [21] = assay: Antimicrobial activity against vancomycin-intermediate Staphylococcus aureus isolate NJ992 assessed as bacterial count at 16 times MIC after 24 hrs by colony counting method; how it was run: as §1
Staphylococcus aureus [22] = assay: Antimicrobial activity against vancomycin-heteroresistant Staphylococcus aureus after 24 hrs by microdilution method; conditions: Staphylococcus aureus, 24 h; how it was run: as §3
Staphylococcus aureus [23] = assay: Antimicrobial activity against vancomycin-intermediate Staphylococcus aureus isolate NJ992 assessed as bacterial count at 4 times MIC after 24 hrs by colony counting method; how it was run: as §1
Staphylococcus aureus [24] = assay: Antimicrobial activity against vancomycin-intermediate Staphylococcus aureus isolate MU50 assessed as bacterial count at 16 times MIC after 24 hrs by colony counting method in presence of 50% human serum; how it was run: as §6

## CCCCCCCCCC(=O)N[C@@H](Cc1c[nH]c2ccccc12)C(=O)N[C@H](CC(N)=O)C(=O)N[C@@H](CC(=O)O)C(=O)N[C@@H]1C(=O)NCC(=O)N[C@@H](CCCN)C(=O)N[C@@H](CC(=O)O)C(=O)N[C@H](C)C(=O)N[C@@H](CC(=O)O)C(=O)NCC(=O)N[C@H](CO)C(=O)N[C@@H]([C@H](C)CC(=O)O)C(=O)N[C@@H](CC(=O)c2ccccc2N)C(=O)O[C@@H]1C
Staphylococcus aureus [1]
  log10CFU/ml: 5.12
Staphylococcus aureus [2]
  log10CFU/ml: 4.69
Staphylococcus aureus [3]
  MBC50: 1 µg/mL (≈ 0.617 µM)
  MBC90: 2 µg/mL (≈ 1.23 µM)
  MBC: 0.25 µg/mL (≈ 0.154 µM)
  MIC50: 1 µg/mL (≈ 0.617 µM)
  MIC90: 1 µg/mL (≈ 0.617 µM)
Staphylococcus aureus [4]
  MBC: 1 µg/mL
  MIC: 0.5 µg/mL
Staphylococcus aureus [5]
  MBC: 1 µg/mL (≈ 0.617 µM)
  MIC: 1 µg/mL (≈ 0.617 µM)
Staphylococcus aureus [6]
  log10CFU/ml: 3.33
Staphylococcus aureus [7]
  log10CFU/ml: 4.96
Staphylococcus aureus [8]
  log10CFU/ml: 5.04
Staphylococcus aureus [9]
  log10CFU/ml: 4.93
Staphylococcus aureus [10]
  MBC: 2 µg/mL
  MIC: 2 µg/mL
Staphylococcus aureus [11]
  log10CFU/ml: 5.1
Staphylococcus aureus [12]
  MBC: 1 µg/mL (≈ 0.617 µM)
  MIC: 1 µg/mL (≈ 0.617 µM)
Staphylococcus aureus [13]
  MBC: 0.5 µg/mL
  MIC: 0.25 µg/mL
Staphylococcus aureus [14]
  MBC: 2 µg/mL
  MIC: 2 µg/mL
Staphylococcus aureus [15]
  log10CFU/ml: 5.11
[16]
  MBC50: 1 µg/mL (≈ 0.617 µM)
  MBC90: 2 µg/mL (≈ 1.23 µM)
  MBC: 0.25 µg/mL (≈ 0.154 µM)
  MIC50: 1 µg/mL (≈ 0.617 µM)
  MIC90: 1 µg/mL (≈ 0.617 µM)
Staphylococcus aureus [17]
  log10CFU/ml: 4.82
Staphylococcus aureus [18]
  MBC: 0.125 µg/mL (≈ 0.0771 µM)
  MIC: 0.125 µg/mL (≈ 0.0771 µM)
Staphylococcus aureus [19]
  MBC: 0.25 µg/mL (≈ 0.154 µM)
  MIC: 0.25 µg/mL (≈ 0.154 µM)
Staphylococcus aureus [20]
  log10CFU/ml: 5.11
Staphylococcus aureus [21]
  log10CFU/ml: 4.68
Staphylococcus aureus [22]
  MBC: 0.25 µg/mL (≈ 0.154 µM)
  MIC50: 1 µg/mL (≈ 0.617 µM)
  MIC90: 1 µg/mL (≈ 0.617 µM)
Staphylococcus aureus [23]
  log10CFU/ml: 3.61
Staphylococcus aureus [24]
  log10CFU/ml: 5.09

## CN[C@H](CC(C)C)C(=O)N[C@H]1C(=O)N[C@@H](CC(N)=O)C(=O)N[C@H]2C(=O)N[C@H]3C(=O)N[C@H](C(=O)N[C@H](C(=O)NCCCO/N=C(\C(=O)N[C@@H]4C(=O)N5C(C(=O)[O-])=C(C[n+]6ccccc6)CS[C@H]45)c4nc(N)sc4Cl)c4cc(O)cc(O)c4-c4cc3ccc4O)[C@H](O)c3ccc(c(Cl)c3)Oc3cc2cc(c3O[C@@H]2O[C@H](CO)[C@@H](O)[C@H](O)[C@H]2O[C@H]2C[C@](C)(N)[C@H](O)[C@H](C)O2)Oc2ccc(cc2Cl)[C@H]1O
Staphylococcus aureus [1]
  log10CFU/ml: 4.92
Staphylococcus aureus [2]
  log10CFU/ml: 4.06
Staphylococcus aureus [3]
  MBC50: 0.06 µg/mL (≈ 0.0303 µM)
  MBC90: 0.125 µg/mL (≈ 0.063 µM)
  MBC: 0.015 µg/mL (≈ 0.00756 µM)
  MIC50: 0.06 µg/mL (≈ 0.0303 µM)
  MIC90: 0.125 µg/mL (≈ 0.063 µM)
Staphylococcus aureus [4]
  MBC: 8 µg/mL
  MIC: 2 µg/mL
Staphylococcus aureus [5]
  MBC: 0.03 µg/mL (≈ 0.0151 µM)
  MIC: 0.03 µg/mL (≈ 0.0151 µM)
Staphylococcus aureus [6]
  log10CFU/ml: 4.06
Staphylococcus aureus [7]
  log10CFU/ml: 3.34
Staphylococcus aureus [8]
  log10CFU/ml: 4.92
Staphylococcus aureus [9]
  log10CFU/ml: 5
Staphylococcus aureus [10]
  MBC: 0.25 µg/mL
  MIC: 0.25 µg/mL
Staphylococcus aureus [11]
  log10CFU/ml: 5.05
Staphylococcus aureus [12]
  MBC: 0.06 µg/mL (≈ 0.0303 µM)
  MIC: 0.06 µg/mL (≈ 0.0303 µM)
Staphylococcus aureus [13]
  MBC: 0.125 µg/mL
  MIC: 0.125 µg/mL
Staphylococcus aureus [14]
  MBC: 0.25 µg/mL
  MIC: 0.25 µg/mL
Staphylococcus aureus [15]
  log10CFU/ml: 5.09
[16]
  MBC50: 0.06 µg/mL (≈ 0.0303 µM)
  MBC90: 0.125 µg/mL (≈ 0.063 µM)
  MBC: 0.015 µg/mL (≈ 0.00756 µM)
  MIC50: 0.06 µg/mL (≈ 0.0303 µM)
  MIC90: 0.125 µg/mL (≈ 0.063 µM)
Staphylococcus aureus [17]
  log10CFU/ml: 4.33
Staphylococcus aureus [18]
  MBC: 0.06 µg/mL (≈ 0.0303 µM)
  MIC: 0.03 µg/mL (≈ 0.0151 µM)
Staphylococcus aureus [19]
  MBC: 0.125 µg/mL (≈ 0.063 µM)
  MIC: 0.03 µg/mL (≈ 0.0151 µM)
Staphylococcus aureus [20]
  log10CFU/ml: 4.65
Staphylococcus aureus [21]
  log10CFU/ml: 4.94
Staphylococcus aureus [22]
  MBC: 0.015 µg/mL (≈ 0.00756 µM)
  MIC50: 0.06 µg/mL (≈ 0.0303 µM)
  MIC90: 0.125 µg/mL (≈ 0.063 µM)
Staphylococcus aureus [23]
  log10CFU/ml: 3.84
Staphylococcus aureus [24]
  log10CFU/ml: 4.37

Reference: ChEMBL document CHEMBL1687766, “In vitro activity of the new multivalent glycopeptide-cephalosporin antibiotic TD-1792 against vancomycin-nonsusceptible Staphylococcus isolates” (Antimicrob Agents Chemother, 2010)
